Legend:
Type in all cases: ADME
Liver = experiment: Intrinsic clearance in B6C3F1 mouse liver microsomes after 30 mins by LC-ESI-MS analysis; conditions: 0.5 h
Method in brief: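 2'-OH-TCC at 0.2, 0.5, 1, 2, 3, 5, 10 and 50 µM incubated with liver microsomes (alamethicin, MgCl2, saccharolactone, UDPGA; 37 °C), sampled at 5, 10, 15 and 30 min. Samples ≥5 µM diluted 1:9 in ACN; LC-ESI-MS. KM and vmax fitted from rate vs concentration; intrinsic clearance derived from these; mean and SD of three.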

[1] = biological target: T1, UDP-glucuronosyltransferase 1A9 (Homo sapiens, UniProt O60656); experiment: Drug metabolism assessed as human UGT1A9-mediated N-glucuronide-triclocarban formation expressed in baculovirus infected insect sf9 cells incubated for 5 mins prior to UDPGA addition measured after 5 to 30 mins by LC-UV analysis
T1 sequence (O60656 whole entry): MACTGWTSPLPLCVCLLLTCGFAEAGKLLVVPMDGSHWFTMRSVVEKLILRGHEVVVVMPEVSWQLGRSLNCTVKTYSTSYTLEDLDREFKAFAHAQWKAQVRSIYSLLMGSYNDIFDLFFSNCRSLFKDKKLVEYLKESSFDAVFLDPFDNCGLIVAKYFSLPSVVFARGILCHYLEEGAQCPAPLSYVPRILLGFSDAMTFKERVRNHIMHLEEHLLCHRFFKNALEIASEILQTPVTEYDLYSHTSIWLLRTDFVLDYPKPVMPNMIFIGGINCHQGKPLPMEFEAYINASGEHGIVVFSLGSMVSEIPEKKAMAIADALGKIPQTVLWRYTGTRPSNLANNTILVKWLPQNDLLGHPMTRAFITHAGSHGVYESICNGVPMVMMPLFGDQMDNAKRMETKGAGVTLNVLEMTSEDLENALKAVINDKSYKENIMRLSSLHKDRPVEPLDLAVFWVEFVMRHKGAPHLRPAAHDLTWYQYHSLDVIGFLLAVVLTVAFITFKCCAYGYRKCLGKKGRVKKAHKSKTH
Method in brief: (§1)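 Microsomes or UGT Supersomes (5 µg protein) were held 15 min on ice with alamethicin in 100 mM potassium phosphate pH 7.4. TCC was added at 10 µM (2% DMSO) with 10 mM MgCl2 and 10 mM saccharolactone, pre-warmed 5 min at 37 °C, then started with UDPGA. Samples at 5, 10, 15 and 30 min were quenched in ACN. Product was read by LC-UV at 265 nm; rate came from regression over time, three incubations.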

[2] = biological target: T2, UDP-glucuronosyltransferase 2B4 (Homo sapiens, UniProt P06133); experiment: Drug metabolism assessed as human UGT2B4-mediated N'-glucuronide-triclocarban formation expressed in baculovirus infected insect sf9 cells incubated for 5 mins prior to UDPGA addition measured after 5 to 30 mins by LC-UV analysis; method in brief: as §1
T2 sequence (P06133 whole entry): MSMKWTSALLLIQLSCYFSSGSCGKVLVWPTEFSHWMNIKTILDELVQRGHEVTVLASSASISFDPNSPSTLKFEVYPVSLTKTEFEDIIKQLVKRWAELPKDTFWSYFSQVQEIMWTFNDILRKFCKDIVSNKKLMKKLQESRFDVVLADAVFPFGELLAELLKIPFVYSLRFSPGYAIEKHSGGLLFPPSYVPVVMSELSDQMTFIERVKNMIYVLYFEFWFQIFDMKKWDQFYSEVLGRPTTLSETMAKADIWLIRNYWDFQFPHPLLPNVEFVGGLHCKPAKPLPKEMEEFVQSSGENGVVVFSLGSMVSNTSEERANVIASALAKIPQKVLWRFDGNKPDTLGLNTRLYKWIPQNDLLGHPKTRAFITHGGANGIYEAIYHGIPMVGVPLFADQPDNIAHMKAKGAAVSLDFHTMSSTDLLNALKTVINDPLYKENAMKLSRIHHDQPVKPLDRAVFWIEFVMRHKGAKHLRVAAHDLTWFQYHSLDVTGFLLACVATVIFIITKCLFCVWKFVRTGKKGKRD

[3] = biological target: T3, UDP-glucuronosyltransferase 2B17 (Homo sapiens, UniProt O75795); experiment: Drug metabolism assessed as human UGT2B17-mediated N'-glucuronide-triclocarban formation expressed in baculovirus infected insect sf9 cells incubated for 5 mins prior to UDPGA addition measured after 5 to 30 mins by LC-UV analysis; method in brief: as §1
T3 sequence (O75795 whole entry): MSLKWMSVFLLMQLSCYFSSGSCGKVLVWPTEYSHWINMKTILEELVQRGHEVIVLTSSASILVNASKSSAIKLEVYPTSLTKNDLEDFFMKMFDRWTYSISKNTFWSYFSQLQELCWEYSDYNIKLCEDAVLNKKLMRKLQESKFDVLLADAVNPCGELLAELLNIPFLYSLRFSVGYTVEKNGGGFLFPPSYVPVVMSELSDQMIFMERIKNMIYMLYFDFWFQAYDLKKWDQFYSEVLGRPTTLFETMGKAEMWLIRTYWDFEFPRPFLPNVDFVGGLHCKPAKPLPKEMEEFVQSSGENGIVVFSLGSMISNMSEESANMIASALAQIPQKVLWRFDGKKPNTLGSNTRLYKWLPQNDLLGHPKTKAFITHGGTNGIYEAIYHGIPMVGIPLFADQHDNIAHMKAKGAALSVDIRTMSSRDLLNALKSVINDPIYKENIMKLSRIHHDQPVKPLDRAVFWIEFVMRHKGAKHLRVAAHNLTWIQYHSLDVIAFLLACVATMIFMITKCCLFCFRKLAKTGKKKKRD

[4] = biological target: T1, UDP-glucuronosyltransferase 1A9; experiment: Drug metabolism assessed as human UGT1A9-mediated N'-glucuronide-triclocarban formation expressed in baculovirus infected insect sf9 cells incubated for 5 mins prior to UDPGA addition measured after 30 mins by LC-ESI-MS analysis; conditions: sf9, 0.5 h
Method in brief: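 TCC was incubated at 10 µM (2% DMSO) in 100 mM phosphate pH 7.4 with alamethicin-treated microsomes or Supersomes, 10 mM MgCl2 and 10 mM saccharolactone. After 5 min pre-incubation at 37 °C, UDPGA was added to start the reaction. Protein was raised up to 2 mg/mL. Samples were quenched in ACN with 1 µM DCC internal standard, centrifuged, and N-glucuronides detected by LC-ESI-MS/MS in SRM mode.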

Row | SMILES | CLH (Liver) [µL/min/mg] | Drug metabolism [1] | Drug metabolism [2] | Drug metabolism [3] | Drug metabolism [4]
1 | O=C(Nc1ccc(Cl)c(Cl)c1)Nc1ccc(Cl)cc1O | 1450 |  |  |  | 
2 | O=C(Nc1ccc(Cl)cc1)Nc1ccc(Cl)c(Cl)c1 [TRICLOCARBAN] |  | metabolite_not_detected | metabolite_not_detected | metabolite_not_detected | metabolite_detected
